# Reference: PMC11621760 (Proceedings of the National Academy of Sciences of the …, 2024)
# What was measured:
# AR [1] = target: T1, AR (Homo sapiens, UniProt P10275); assay: AR transcriptional assays of the triazole series; assay type: cell-based; details: SI Fig. S1B/C
# T1 sequence (P10275 1-920): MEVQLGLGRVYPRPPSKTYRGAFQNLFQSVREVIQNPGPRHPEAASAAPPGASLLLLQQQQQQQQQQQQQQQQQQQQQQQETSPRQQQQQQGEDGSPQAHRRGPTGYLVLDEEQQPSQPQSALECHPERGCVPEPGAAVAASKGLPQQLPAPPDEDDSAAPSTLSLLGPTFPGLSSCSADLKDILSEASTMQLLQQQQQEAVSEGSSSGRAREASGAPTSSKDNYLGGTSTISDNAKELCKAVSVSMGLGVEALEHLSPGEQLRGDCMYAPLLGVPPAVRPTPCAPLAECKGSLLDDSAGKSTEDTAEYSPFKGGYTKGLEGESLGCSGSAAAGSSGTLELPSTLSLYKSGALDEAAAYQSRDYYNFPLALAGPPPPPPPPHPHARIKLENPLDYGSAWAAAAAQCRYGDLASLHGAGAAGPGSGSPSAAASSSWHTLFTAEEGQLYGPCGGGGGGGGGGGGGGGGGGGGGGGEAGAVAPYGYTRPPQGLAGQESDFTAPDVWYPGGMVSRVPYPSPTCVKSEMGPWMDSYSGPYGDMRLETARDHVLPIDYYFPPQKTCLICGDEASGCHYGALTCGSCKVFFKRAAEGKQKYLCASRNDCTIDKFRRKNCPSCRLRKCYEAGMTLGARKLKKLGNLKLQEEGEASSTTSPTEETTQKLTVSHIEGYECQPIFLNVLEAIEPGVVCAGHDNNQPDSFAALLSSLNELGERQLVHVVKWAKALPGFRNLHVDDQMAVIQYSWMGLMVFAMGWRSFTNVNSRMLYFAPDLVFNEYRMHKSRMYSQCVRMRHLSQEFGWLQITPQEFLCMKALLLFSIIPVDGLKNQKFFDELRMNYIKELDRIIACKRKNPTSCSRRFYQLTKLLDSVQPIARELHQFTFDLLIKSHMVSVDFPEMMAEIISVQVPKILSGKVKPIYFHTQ
# [2] = target: T2, progesterone receptor (PR) (Homo sapiens, UniProt P06401); assay: Radioligand binding assay, progesterone receptor
# T2 sequence (P06401 1-933): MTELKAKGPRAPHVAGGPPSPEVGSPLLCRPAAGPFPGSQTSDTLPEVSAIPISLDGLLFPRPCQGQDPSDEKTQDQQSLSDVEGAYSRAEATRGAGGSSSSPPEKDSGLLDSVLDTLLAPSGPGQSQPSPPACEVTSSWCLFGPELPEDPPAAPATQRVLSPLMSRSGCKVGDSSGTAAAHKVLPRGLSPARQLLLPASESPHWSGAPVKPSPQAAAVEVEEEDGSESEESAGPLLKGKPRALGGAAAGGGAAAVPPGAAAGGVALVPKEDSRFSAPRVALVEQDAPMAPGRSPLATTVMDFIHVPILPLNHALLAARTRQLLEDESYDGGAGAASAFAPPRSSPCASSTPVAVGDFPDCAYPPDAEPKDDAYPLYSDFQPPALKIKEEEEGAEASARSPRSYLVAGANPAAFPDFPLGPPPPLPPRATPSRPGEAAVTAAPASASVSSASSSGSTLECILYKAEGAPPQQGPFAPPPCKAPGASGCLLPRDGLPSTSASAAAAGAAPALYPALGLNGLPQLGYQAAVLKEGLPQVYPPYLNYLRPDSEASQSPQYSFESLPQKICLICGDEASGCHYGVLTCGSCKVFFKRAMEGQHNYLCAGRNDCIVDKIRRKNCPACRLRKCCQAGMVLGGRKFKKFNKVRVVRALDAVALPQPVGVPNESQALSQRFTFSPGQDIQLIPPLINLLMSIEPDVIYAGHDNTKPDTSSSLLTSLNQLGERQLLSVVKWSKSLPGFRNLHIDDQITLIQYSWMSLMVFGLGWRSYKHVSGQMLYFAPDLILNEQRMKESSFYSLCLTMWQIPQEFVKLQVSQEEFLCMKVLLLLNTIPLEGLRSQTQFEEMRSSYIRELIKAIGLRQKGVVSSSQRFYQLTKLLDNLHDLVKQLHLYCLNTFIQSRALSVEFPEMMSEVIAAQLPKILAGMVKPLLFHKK
# How it was run: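 Eurofins Panlabs radioligand binding with steroid hormone receptors and their respective ligands. Buffer: 50 mM Tris-HCl, 0.8 M NaCl, 10% glycerol, 2 mM dithiothreitol, 0.1% BSA, 2% EtOH, pH 7.4. Receptor-ligand incubation, then 15 min with hydroxyapatite slurry. Samples filtered, filters washed three times and counted for specifically bound ligand. Log concentration series gave Ki and IC50.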
# LNCaP-AR cells = assay: Cell growth; assay type: cell-based, human
# [3] = Solubility / precipitation in solvents; assay type: physicochemical
# [4] = Parallel Artificial Membrane Permeability Assay; assay type: in vitro ADME; details: pH 6.5
# AR [5] = target: T1, AR; assay type: cell-based; details: VCaP, CSS and 10 nM R1881
# LAPC4 xenograft = LAPC4 xenograft growth in vivo; set-up: species or system mice; details: 20 mg/kg via oral gavage, 42 days
# GFP-AR [6] = target: T3, GFP-AR (Homo sapiens, UniProt P10275); assay type: cell-based; details: murine 3108 cells expressing GFP-AR
# T3 sequence (P10275 1-920): T1 sequence (P10275 1-920)
# 22Rv1 cells = assay: Cell growth; assay type: cell-based, human
# [7] = system: H3K27ac and AR 3D chromatin contacts; assay: AQuA-HiChIP; assay type: cell-based, human; details: 24 h at 20 µM, LNCaP-AR
# How it was run: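 LNCaP-AR cells grown in DMEM, 10% FBS, penicillin-streptomycin-glutamine, 37 °C, 5% CO2. MNase-based HiChIP for AR and H3K27ac with medium-salt washes and mouse chromatin spike-in for absolute quantification (AQuA). Paired-end sequencing to at least 200 million reads. Loops were filtered by distance, minimum AQuA-CPM and connection number, merged into clusters, and ranked by summed short- and long-range contacts.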
# hAR = target: T4, hAR (Homo sapiens, UniProt P10275); details: radioligand binding
# T4 sequence (P10275 669-920 limits assumed): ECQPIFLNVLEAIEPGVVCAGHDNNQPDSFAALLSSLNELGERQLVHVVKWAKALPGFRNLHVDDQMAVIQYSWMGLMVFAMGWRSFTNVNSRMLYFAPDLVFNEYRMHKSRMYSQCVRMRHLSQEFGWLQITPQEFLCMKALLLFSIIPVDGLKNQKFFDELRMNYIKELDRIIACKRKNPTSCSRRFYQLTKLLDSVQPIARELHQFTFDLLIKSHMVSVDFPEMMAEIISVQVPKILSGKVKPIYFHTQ
# [8] = Microsome metabolic assay; assay type: in vitro ADME; details: in comparison to control compounds
# GFP-AR [9] = target: T3, GFP-AR; assay: GFP-AR construct nuclear translocation in human cell lines; assay type: cell-based; details: CSS
# [10] = once peak concentration is reached; cited from earlier work
smiles,measurement,setting,value
Cn1cc(-c2ccc(CN3C(=S)N(c4ccc(C#N)c(C(F)(F)F)c4)C(=O)C3(C)C)cc2)nn1 [15b],anti-AR transcriptional activity (in words),AR [1],dramatic loss in activity
CC1(C)C(=O)N(c2ccc(C#N)c(C(F)(F)F)c2)C(=S)N1Cc1ccc(-c2c[nH]nn2)cc1 [BG-15a],binding affinity to the PR (in words),[2],nanomolar range binding affinity
same,growth inhibition compared to enzalutamide,LNCaP-AR cells,more efficacious in inhibiting growth compared to enzalutamide
same,solubility (in words),[3],limited
same,drug recovery and cell permeability (PAMPA),[4],performed similarly to each other and enzalutamide
same,AR transcriptional activity (luciferase),AR [5],dose-dependent decrease of AR activity
same,tumor growth,LAPC4 xenograft,inhibition of tumor growth
same,"AR translocation to the nucleus (nuclear to cytoplasmic ratio, dose response)",GFP-AR [6],induced nuclear translocation at doses 100 nM to 10 µM
same,growth inhibition compared to enzalutamide,22Rv1 cells,more efficacious in inhibiting growth compared to enzalutamide
same,H3K27ac long-range contacts at AR loops,[7],decreased long-range acetylation contacts at AR loops
same,AR binding affinity (in words),hAR,strong AR binding affinity
same,microsomal half-life (in words),[8],notably high half-life
same,AR nuclear translocation (GFP-AR construct),GFP-AR [9],consistently stimulated AR nuclear translocation
"CNC(=O)c1ccc(N2C(=S)N(c3ccc(C#N)c(C(F)(F)F)c3)C(=O)C2(C)C)cc1F [Enzalutamide, enzalutamide]",half-life in patients,[10],around 5 days
CC(O)(CS(=O)(=O)c1ccc(F)cc1)C(=O)Nc1ccc(C#N)c(C(F)(F)F)c1 (stereo not drawn) [bicalutamide],H3K27ac long-range contacts at AR loops,[7],decreased long-range acetylation contacts at AR loops
